Laboratory results as given in ChEMBL document CHEMBL1125033, “Structure-activity relationship of antiestrogens. Phenolic analogues of 2,3-diaryl-2H-1-benzopyrans” (J Med Chem, 1990).

Key:
[1] = test system: Anti-estrogen binding site (AEBS) (Rattus norvegicus); assay: Relative binding affinity against Antiestrogen binding site(AEBS)
[2] = biological target: T1, Estrogen receptor (Rattus norvegicus) (UniProt P06211+Q62986)
[3] = biological target: T1, Estrogen receptor (Rattus norvegicus); assay: Relative binding affinity against estrogen receptor(ER); type: protein assay
Method in brief: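 Uterine cytosol from immature rats primed s.c. with 0.1 μg E₂ 24 h before sacrifice, one uterine equivalent per mL TEA buffer (pH 7.4, 7% DMF). Incubated 18-20 h at 4 °C with ³H-E₂ (5 × 10⁻⁹ M) and competitor at 10⁻⁴–10⁻⁹ M, in triplicate. Charcoal-dextran separation for 20 min, then scintillation counting.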

[4] = biological target: T1, Estrogen receptor (Rattus norvegicus); remark: listed apart in the source

| relative binding affinity (RBA) [1] | Mean weight [2] [mg] | relative binding affinity (RBA) [3] | Mean weight [4] [mg] | Compound |
| --- | --- | --- | --- | --- |
| 13 | 21.2 | 9.5 | 15.2 | Oc1ccc2c(c1)OC(c1ccc(OCCN3CCCCC3)cc1)C(c1ccccc1)=C2 (stereo not given) |
| 225 | 18.6 | – | 15.3 | C1=C(c2ccccc2)C(c2ccc(OCCN3CCCCC3)cc2)Oc2ccccc21 (stereo not given) |
| 14 | 11.6 | 4.2 | 10.4 | Oc1ccc(C2=Cc3ccccc3OC2c2ccc(OCCN3CCCCC3)cc2)cc1 (stereo not given) |
| 25 | 29.1 | 8 | 18.6 | COc1ccc(C2=C(C(=O)c3ccc(OCCN4CCCC4)cc3)c3ccccc3CC2)cc1 |
| – | 44.2 | 2.2 | 14.2 | Oc1ccc(C2=Cc3ccc(O)cc3OC2c2ccc(O)cc2)cc1 (stereo not given) |
| 6.5 | 25.6 | 93 | 25.5 | O=C(c1ccc(OCCN2CCCC2)cc1)c1c(-c2ccc(O)cc2)sc2cc(O)ccc12 |
| 21 | 43.1 | 0.02 | 22.6 | COc1ccc2c(c1)OC(c1ccc(OCCN3CCCCC3)cc1)C(c1ccccc1)=C2 (stereo not given) |
| 2.2 | 12.4 | 49 | 10.6 | Oc1ccc(C2=Cc3ccc(O)cc3OC2c2ccc(OCCN3CCCCC3)cc2)cc1 (stereo not given) |
